Structures are written as SMILES. The source made the active and inactive calls. No cut-off for these calls is given here.

The subject of assay [1] is T4 polynucleotide kinase (Bacteriophage T4). Briefly: Inhibition of T4 polynucleotide kinase at 200 uM.
In another assay the test system is Oryza sativa. The experiment in a line: Inhibition of rice DNA polymerase lambda at 200 uM. In a few lines:
(§1)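 Compound dissolved in DMSO and sonicated 30 s, then held with each polymerase (final 0.05 U) in 50 mM Tris-HCl pH 7.5, 1 mM DTT, 50% glycerol, 0.1 mM EDTA at 0 °C for 10 min. Reaction with poly(dA)/oligo(dT)12-18 and dTTP ran 60 min at 37 °C (Taq at 74 °C). Activity relative to no-compound control; means ± SEM, four independent experiments.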

The target of assay [2] is T1, DNA polymerase lambda (Homo sapiens) (UniProt Q9UGP5).
T1 sequence (whole entry): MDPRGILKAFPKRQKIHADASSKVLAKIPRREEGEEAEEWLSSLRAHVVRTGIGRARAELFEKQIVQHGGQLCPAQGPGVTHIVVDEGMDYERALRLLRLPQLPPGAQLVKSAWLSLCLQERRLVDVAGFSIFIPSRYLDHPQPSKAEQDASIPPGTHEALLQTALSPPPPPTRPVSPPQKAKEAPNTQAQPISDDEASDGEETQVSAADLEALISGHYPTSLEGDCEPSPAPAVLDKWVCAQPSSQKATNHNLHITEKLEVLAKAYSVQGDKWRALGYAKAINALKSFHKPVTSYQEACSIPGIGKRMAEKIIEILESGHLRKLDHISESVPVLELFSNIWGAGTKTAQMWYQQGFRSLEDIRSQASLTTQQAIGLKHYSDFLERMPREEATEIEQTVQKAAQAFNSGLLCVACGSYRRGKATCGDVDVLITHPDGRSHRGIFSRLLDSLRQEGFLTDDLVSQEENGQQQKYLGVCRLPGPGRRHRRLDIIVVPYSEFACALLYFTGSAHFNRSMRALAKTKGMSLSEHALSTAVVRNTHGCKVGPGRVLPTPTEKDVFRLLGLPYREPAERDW
The experiment in a line: Inhibition of human DNA polymerase lambda at 200 uM. In a few lines: as §1

Assay [3] deals with T2, DNA polymerase alpha catalytic subunit (Drosophila melanogaster) (UniProt P26019).
T2 sequence (whole entry): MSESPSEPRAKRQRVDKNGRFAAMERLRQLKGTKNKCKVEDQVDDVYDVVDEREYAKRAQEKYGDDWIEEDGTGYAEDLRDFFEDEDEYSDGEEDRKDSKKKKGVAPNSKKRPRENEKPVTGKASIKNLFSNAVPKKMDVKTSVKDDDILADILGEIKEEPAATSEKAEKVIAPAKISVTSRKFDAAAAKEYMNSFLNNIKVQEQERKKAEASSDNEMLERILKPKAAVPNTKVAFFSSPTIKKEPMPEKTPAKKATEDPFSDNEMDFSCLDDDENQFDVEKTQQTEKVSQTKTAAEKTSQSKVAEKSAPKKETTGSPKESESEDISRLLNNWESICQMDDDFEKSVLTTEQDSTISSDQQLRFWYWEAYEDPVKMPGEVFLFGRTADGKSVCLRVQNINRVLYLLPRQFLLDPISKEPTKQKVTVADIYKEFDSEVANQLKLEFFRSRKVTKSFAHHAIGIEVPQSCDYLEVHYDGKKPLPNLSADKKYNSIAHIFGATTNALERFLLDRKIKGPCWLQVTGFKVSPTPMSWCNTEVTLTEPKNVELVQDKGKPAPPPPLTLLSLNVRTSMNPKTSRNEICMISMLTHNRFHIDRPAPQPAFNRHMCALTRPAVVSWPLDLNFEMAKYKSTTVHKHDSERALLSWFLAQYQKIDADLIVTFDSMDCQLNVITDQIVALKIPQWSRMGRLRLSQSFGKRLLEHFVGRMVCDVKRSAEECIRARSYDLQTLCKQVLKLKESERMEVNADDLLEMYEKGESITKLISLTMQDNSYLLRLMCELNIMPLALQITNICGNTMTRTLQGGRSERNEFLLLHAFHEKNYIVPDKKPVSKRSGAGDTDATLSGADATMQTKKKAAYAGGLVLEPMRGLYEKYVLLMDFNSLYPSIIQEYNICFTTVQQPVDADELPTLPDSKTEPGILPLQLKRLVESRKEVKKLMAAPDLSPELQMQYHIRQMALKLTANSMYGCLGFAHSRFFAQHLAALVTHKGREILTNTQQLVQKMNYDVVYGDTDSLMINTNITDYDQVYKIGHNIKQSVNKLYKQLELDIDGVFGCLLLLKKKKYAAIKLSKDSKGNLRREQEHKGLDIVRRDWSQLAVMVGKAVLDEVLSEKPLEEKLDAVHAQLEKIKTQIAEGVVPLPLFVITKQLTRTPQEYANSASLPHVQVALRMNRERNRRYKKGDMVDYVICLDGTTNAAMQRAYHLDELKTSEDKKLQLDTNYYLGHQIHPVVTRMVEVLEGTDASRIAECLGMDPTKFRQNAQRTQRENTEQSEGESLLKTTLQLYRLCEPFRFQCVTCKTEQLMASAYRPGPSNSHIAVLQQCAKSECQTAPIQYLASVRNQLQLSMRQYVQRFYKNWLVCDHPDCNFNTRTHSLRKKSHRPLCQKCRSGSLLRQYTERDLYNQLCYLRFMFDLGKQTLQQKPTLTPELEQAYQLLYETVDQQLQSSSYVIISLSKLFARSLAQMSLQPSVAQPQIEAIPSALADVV
Briefly: Inhibition of fruit fly DNA polymerase alpha at 200 uM. In a few lines:
as §1

The next assay concerns Escherichia coli. Briefly: Inhibition of Escherichia coli DNA polymerase I Klenow fragment at 200 uM. The procedure, abridged: as §1
Assay [4] deals with DNA polymerase I, thermostable (Thermus aquaticus) (UniProt P19821). Briefly: Inhibition of Taq polymerase at 200 uM. The procedure, abridged: as §1
Chain of DNA polymerase I, thermostable (Thermus aquaticus) (P19821 whole entry): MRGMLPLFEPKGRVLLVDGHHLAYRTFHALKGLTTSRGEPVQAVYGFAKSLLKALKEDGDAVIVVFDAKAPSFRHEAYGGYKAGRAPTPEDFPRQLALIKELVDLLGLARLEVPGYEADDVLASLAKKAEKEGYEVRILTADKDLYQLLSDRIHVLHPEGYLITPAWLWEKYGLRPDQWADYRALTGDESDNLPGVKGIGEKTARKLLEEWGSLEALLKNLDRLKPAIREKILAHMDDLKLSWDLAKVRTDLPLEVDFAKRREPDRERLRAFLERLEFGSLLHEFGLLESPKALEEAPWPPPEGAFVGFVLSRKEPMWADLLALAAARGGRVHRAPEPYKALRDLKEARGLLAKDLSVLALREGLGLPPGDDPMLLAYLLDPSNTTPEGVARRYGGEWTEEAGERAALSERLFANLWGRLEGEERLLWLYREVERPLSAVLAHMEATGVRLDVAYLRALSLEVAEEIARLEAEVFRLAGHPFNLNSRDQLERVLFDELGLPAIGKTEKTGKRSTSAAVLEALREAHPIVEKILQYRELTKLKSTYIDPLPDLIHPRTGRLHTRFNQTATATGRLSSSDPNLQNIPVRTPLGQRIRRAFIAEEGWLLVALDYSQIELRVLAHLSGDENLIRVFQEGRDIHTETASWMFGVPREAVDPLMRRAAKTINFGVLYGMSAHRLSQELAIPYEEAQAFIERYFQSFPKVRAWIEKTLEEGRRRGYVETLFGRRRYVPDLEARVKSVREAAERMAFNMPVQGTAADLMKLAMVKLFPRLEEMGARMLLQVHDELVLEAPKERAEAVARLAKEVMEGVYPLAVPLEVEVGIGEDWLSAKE

As for `C/C(=C\CC[C@H](C)C(=O)O)[C@H]1CC[C@H](C(=O)O)CC1`, the result (in assay [1]; in assay [3]; with Escherichia coli; in assay [4]) was inactive. Further, the result (in the assay on Oryza sativa; in assay [2]) was Active.

(Values after ChEMBL document CHEMBL1157184, “Hymenoic acid, a novel specific inhibitor of human DNA polymerase lambda from a fungus of Hymenochaetaceae sp” (Bioorg Med Chem, 2008).)
